Active and inactive are the calls of the source. No cut-off for these calls is given here.
Key:
[1] = system: MGC-803; assay: Antitumor activity against human MGC-803cells xenografted in BALB/C nude mouse assessed as reduction in tumor volume at 20 mg/kg, ip administered every 2 days and measured 3 times per week; format: functional, organism-based; settings: time 2.0 day
Outline: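 Male BALB/c nude mice, 6 weeks old, given 5×10^6 MGC-803 cells s.c. in the flank. When tumors reached about 80 mm3, mice were randomized (n = 6/group) and dosed i.p. every 2 days. Vehicle was 5% DMSO in saline. Drug solutions were 1.0 or 2.0 mg/mL (DMSO/saline). Tumor length and width plus body weight were measured three times weekly; volume = lw²/2. Mean ± SD.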

[2] = system: MGC-803; assay: Induction of apoptosis in human MGC-803 cells assessed as increase in p21 protein expression upto 2.5 uM incubated for 24 hrs by Western blot analysis; format: functional, cell-based; settings: dose microM <=2.5, time 24.0 hrs
Outline: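 MGC-803 cells (2×10^6) cultured overnight, then exposed 24 h to 0.5, 1.0 or 2.5 μM, or 5.0 μM for the reference agent. Lysates were resolved by SDS-PAGE, transferred to PVDF and probed with primary antibodies. Detection used AP-linked anti-rabbit IgG and ECL. β-actin served as loading control.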

[3] = system: MGC-803; assay: Induction of apoptosis in human MGC-803 cells assessed as increase in Bak expression at 0.5 to 2.5 uM measured after 24 hrs by Western blot analysis; settings: dose 0.5-2.5 µM
[4] = system: MGC-803; assay: Induction of apoptosis in human MGC-803 cells assessed as cell shrinkage at 0.5 to 2.5 uM incubated for 24 hrs by Hoechst 33258 staining based analysis; format: functional; settings: dose 0.5-2.5 µM
Outline: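 MGC-803 cells treated in six-well plates, fixed in 4% paraformaldehyde for 10 min, washed, stained with Hoechst 33258 for 5 min, and examined for nuclear morphology by fluorescence microscopy.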

[5] = system: MGC-803; assay: Induction of apoptosis in human MGC-803 cells assessed as late apoptotic cells at 0.5 uM measured after 24 hrs by Annexin-V/propidium iodide staining-based flow cytometric analysis (Rvb =0.93%)
[6] = system: MGC-803; assay: Cell cycle arrest in human MGC-803 cells assessed as accumulation at G2/M phase at 0.125 uM after 48 hrs by propidium iodide staining-based flow cytometric analysis (reference value: 7.94%); format: functional
[7] = system: MGC-803; assay: Induction of DNA damage in human MGC-803 cells assessed as increase in p-p53 level at 2.5 uM measured after 24 hrs by Western blot analysis; format: functional, cell-based
Outline: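 MGC-803 cells (2×10^6) plated overnight, then treated for 24 h at 0.5, 1.0 or 2.5 µM (test agent) or 5.0 µM (comparator). Whole-cell lysates separated by SDS-PAGE, transferred to PVDF and probed with primary antibodies. AP-linked anti-rabbit IgG, ECL detection, β-actin loading control. Representative of three experiments.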

[8] = system: MGC-803; assay: Induction of apoptosis in human MGC-803 cells assessed as necrotic cells at 0.5 uM measured after 24 hrs by Annexin-V/propidium iodide staining-based flow cytometric analysis (Rvb =6.05%)
[9] = system: MGC-803; assay: Induction of apoptosis in human MGC-803 cells assessed as activation of caspase 3 at 2.5 uM incubated for 24 hrs by flow cytometric analysis (reference value: 1.47%); format: functional
[10] = system: MGC-803; assay: Cell cycle arrest in human MGC-803 cells assessed as accumulation at S phase at 0.125 uM after 48 hrs by propidium iodide staining-based flow cytometric analysis (reference value: 45.1 %); format: functional
[11] = system: MGC-803; assay: Induction of intracellular Ca+ level in human MGC-803 cells at 0 to 2.5 uM after 24 hrs by fluo-3 AM dye based flow cytometric analysis; format: functional, cell-based; settings: dose 0-2.5 µM
Outline: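 MGC-803 cells in six-well plates exposed 24 h to 0.5, 1.0 or 2.5 μM. Cells were harvested, washed in cold PBS and loaded with Fluo-3 AM for 30 min at 37 in the dark. After three PBS washes, intracellular Ca2+ fluorescence was read by flow cytometry. Three independent experiments.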

SMILES: NCCCCNc1nc(/C=C/c2ccc([N+](=O)[O-])cc2)nc2ccccc12
- Activity [1]: Active
- Activity [2]: Active
- Activity [3]: inactive
- Activity [4]: Active
- Activity [5]: 6.91%
- Activity [6]: 18.16%
- Activity [7]: Active
- Activity [8]: 8.13%
- Activity [9]: 22.98%
- Activity [10]: 46.45%
- Activity [11]: Active

Reference: ChEMBL document CHEMBL4680124, “2-Styryl-4-aminoquinazoline derivatives as potent DNA-cleavage, p53-activation and in vivo effective anticancer agents” (Eur J Med Chem, 2020)
